The record followed here is ChEMBL document CHEMBL1155130, “Selective angiotensin II AT2 receptor agonists: Benzamide structure-activity relationships” (Bioorg Med Chem, 2008).

Calls of active or inactive are those of the source. No cut-off for these calls is given here.

Assay [1] has as its target T1, Type-1 angiotensin II receptor A (Rattus norvegicus, UniProt P25095).
T1 sequence (P25095 whole entry): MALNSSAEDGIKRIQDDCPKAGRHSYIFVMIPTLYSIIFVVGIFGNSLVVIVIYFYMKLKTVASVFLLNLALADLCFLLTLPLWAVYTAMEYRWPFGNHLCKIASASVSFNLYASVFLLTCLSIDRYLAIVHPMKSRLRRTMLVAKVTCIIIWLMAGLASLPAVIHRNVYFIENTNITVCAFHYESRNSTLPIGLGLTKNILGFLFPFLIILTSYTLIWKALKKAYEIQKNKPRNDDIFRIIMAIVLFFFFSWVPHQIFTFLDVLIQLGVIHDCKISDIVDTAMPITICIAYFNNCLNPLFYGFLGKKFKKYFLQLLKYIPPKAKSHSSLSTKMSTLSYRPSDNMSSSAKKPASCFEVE
The experiment in a line: Displacement of [125]Ang2 from AT1 receptor in rat liver membrane. Format: cell membranes. In outline: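 Rat liver membranes (5 mg original tissue per tube) incubated with [125I]Ang II (80,000–85,000 cpm, 0.03 nM) and varying test concentrations in 50 mM Tris–HCl pH 7.4, 100 mM NaCl, 10 mM MgCl2, 1 mM EDTA, 0.025% bacitracin, 0.2% BSA; 25 °C, 2 h. GF/B filtration, gamma counting; one-site fit; triplicate.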

For a further assay, the target named is AT2 receptor (Sus scrofa, UniProt A0A4X1W622). Description: Displacement of [125]Ang2 from AT2 receptor in pig uterus membrane. The assay is classed as cell membranes.
The next assay concerns NG108-15. Description: Effect on cellular morphology of mouse rat hybrid NG108-15 cells assessed as induction of neurite outgrowth. The assay is classed as functional, cell-based. In outline:
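NG108-15 cells (passage 18–28) grown in DMEM/10% FBS/HAT/gentamycin, 37 °C, 7% CO2. Plated at 3.6 × 10^4 cells per 35 mm dish, dosed daily for 3 days starting 24 h after plating, ± AT2 antagonist PD 123,319 added 30 min before. Phase-contrast micrographs on day 4. Cells with a neurite longer than one cell body counted as % of total (≥290 cells). Three independent experiments, duplicates, mean ± SEM.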

As a reminder, the Ki is the equilibrium dissociation constant of an inhibitor or competing ligand from its target. A low value points to a stronger hold on the target.

For the compound `CCCCOC(=O)NS(=O)(=O)c1sc(CC(C)C)cc1-c1ccc(C(N)=O)cc1`, the Ki in assay [1] was over 10000 nM; at AT2 receptor, 106 nM.
As to `CCCCOC(=O)NS(=O)(=O)c1ccc(-c2ccccc2)cc1-c1ccc(C(=O)N(CC)CC)cc1`, the inhibition constant Ki in assay [1] was over 10000 nM; at AT2 receptor, 52 nM. In addition, the outcome with NG108-15 was Active.
Regarding `CCCCOC(=O)NS(=O)(=O)c1ccc(Oc2ccccc2)cc1-c1ccc(C(=O)N(CC)CC)cc1`, the Ki was over 10000 nM in assay [1] and 91.7 nM at AT2 receptor.
In assay [1], `CCCCOC(=O)NS(=O)(=O)c1ccc(CC(C)C)cc1-c1ccc(Cn2ccnc2)cc1` yielded a Ki of over 10000 nM.
Consider `CCCCOC(=O)NS(=O)(=O)c1sc(CC(C)C)cc1-c1ccc(C(=O)NC2CCCCC2)cc1`, for which the Ki was over 10000 nM in assay [1] and 6.4 nM on AT2 receptor.
In the same order, the values of `CCCCOC(=O)NS(=O)(=O)c1ccccc1-c1ccc(C(=O)N(CC)CC)cc1` are over 10000 nM and 402 nM.
For `CCCCOC(=O)NS(=O)(=O)c1sc(CC(C)C)cc1-c1ccc(C(=O)NC(C)C)cc1`, in that order: over 10000 nM and 2.6 nM.
In the same order, the values of `CCCCOC(=O)NS(=O)(=O)c1sc(CC(C)C)cc1-c1ccc(C(=O)NC2CC2)cc1` are over 10000 nM and 10.5 nM.
`CCCCOC(=O)NS(=O)(=O)c1sc(CC(C)C)cc1-c1ccc(C(=O)Nc2nccs2)cc1`: the results for the Ki (in assay [1]; on AT2 receptor) were over 10000 nM and 10.9 nM, respectively.
In the same order, the values of `CCCCOC(=O)NS(=O)(=O)c1ccc(Cc2ccccc2)cc1-c1ccc(C(=O)N(CC)CC)cc1` are over 10000 nM and 162 nM.
`CCCCOC(=O)NS(=O)(=O)c1cc(Cc2ccccc2)ccc1-c1ccc(C(=O)N(CC)CC)cc1`: the inhibitory constant (Ki) in assay [1] is over 10000 nM; on AT2 receptor it was 300 nM.
For `CCCCOC(=O)NS(=O)(=O)c1sc(CC(C)C)cc1-c1ccc(Cn2c(CC)nc3c(C)cc(C)nc32)cc1`, in that order: 1.1 nM and 2 nM.
As for `CCCCOC(=O)NS(=O)(=O)c1ccc(CC(C)C)cc1-c1ccc(Cn2c(CC)nc3c(C)cc(C)nc32)cc1`, the Ki in assay [1] is 2.1 nM; on AT2 receptor, 0.7 nM.
For `CCCCOC(=O)NS(=O)(=O)c1ccc(CC(C)C)cc1-c1ccc(C(=O)N(CC)CC)cc1`, the figures for the Ki (in assay [1]; at AT2 receptor) were over 10000 nM and 144 nM, respectively.
For `CCCCOC(=O)NS(=O)(=O)c1sc(CC(C)C)cc1-c1ccc(CC(=O)N(C)C)cc1`, in that order: over 10000 nM and 7 nM.
For `CCCCOC(=O)NS(=O)(=O)c1sc(CC(C)C)cc1-c1ccc(C(=O)N(C)Cc2ccccc2)cc1`, in that order: over 10000 nM and 31.5 nM.
For `CCCCOC(=O)NS(=O)(=O)c1sc(CC(C)C)cc1-c1ccc(C(=O)N2CCOCC2)cc1`, in that order: over 10000 nM and 348 nM.
For `CCCCOC(=O)NS(=O)(=O)c1cc(CC(C)C)ccc1-c1ccc(C(=O)N(CC)CC)cc1`, the results for the Ki (in assay [1]; at AT2 receptor) were over 10000 nM and 122 nM, respectively.
On to `CCCCOC(=O)NS(=O)(=O)c1sc(CC(C)C)cc1-c1ccc(C(=O)N2CCCC2)cc1`, for which the Ki was over 10000 nM in assay [1] and 6.4 nM on AT2 receptor.
Consider `CCCCOC(=O)NS(=O)(=O)c1sc(CC(C)C)cc1-c1ccc(C(=O)N(CC)CC)cc1`, for which the Ki was over 10000 nM in assay [1] and 3 nM at AT2 receptor. Besides, in the assay with NG108-15, the outcome was Active.
With `CCCCOC(=O)NS(=O)(=O)c1sc(CC(C)C)cc1-c1ccc(CN(C)C(C)=O)cc1`, the Ki in assay [1] is over 10000 nM; on AT2 receptor it was 8.8 nM.
Regarding `CCCCOC(=O)NS(=O)(=O)c1sc(CC(C)C)cc1-c1ccc(C(=O)NCc2ccccc2)cc1`, the Ki in assay [1] was over 10000 nM; at AT2 receptor, 1 nM. Also, the outcome in the assay on NG108-15 was Active.
For `CCCCOC(=O)NS(=O)(=O)c1sc(CC(C)C)cc1-c1ccc(C(=O)N(C)C)cc1`, the Ki in assay [1] was over 10000 nM; at AT2 receptor it was 36.9 nM.
With `CCCCOC(=O)NS(=O)(=O)c1sc(CC(C)C)cc1-c1ccc(C(=O)N2CCCCC2)cc1`, the Ki was over 10000 nM in assay [1] and 3.2 nM on AT2 receptor.
`CCCCOC(=O)NS(=O)(=O)c1sc(CC(C)C)cc1-c1ccc(Cn2ccnc2)cc1` [BULOXIBUTID]: the inhibition constant (Ki) in assay [1] was over 10000 nM.
